ChEMBL document CHEMBL1932924, “Design, synthesis, and biological evaluation of 4-phenylpyrrole derivatives as novel androgen receptor antagonists” (Bioorg Med Chem, 2012)
pEC50, pIC50: −log10 of the molar value. Values after ≈ are worked out from the molar mass of the structure shown.

Assays:
Mus musculus [1] = assay: Antiandrogenic activity in ICR mouse assessed as ventral prostate weight at 7.5 mg/kg, po bid administered for 7 days (reference value: 14.6 +/- […]); format: functional, Prostate gland
In short: (§1)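 8-week-old male ICR mice, intact, dosed orally for seven days; n = 8 per group. Ventral prostate weighed the day after the last dose. Reduction = decrease in test group ÷ decrease in castrated group × 100. Controls are vehicle-treated mice. Significance by Williams test or unpaired Student's test versus control.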

Mus musculus [2] = assay: Antiandrogenic activity in ICR mouse assessed as reduction of ventral prostate weight at 2.5 mg/kg, po bid administered for 7 days relative to control; format: functional, Prostate gland; design: scale not given: the % may be the effect or the level left; in short: as §1
[3] = (§2) Antitumor activity against human LNCaP-FGC cells expressing androgen receptor W741C/[…] mutant xenografted in castrated BALB/c nude mouse assessed as effect on tumor volume at 25 mg/kg, po bid administered for 29 days measured on day 28 (reference value: 402 +/- 47.7 mm3); format: functional, LNCaP-Clone-FGC
Androgen receptor [4] = biological target: T1, Androgen receptor (Homo sapiens, UniProt P10275, T878A); assay: Antagonist activity at human androgen receptor T877A mutant expressed in COS7 cells assessed as inhibition of DHT-induced luciferase activity after 24 hrs by reporter gene assay; format: functional, cell-based, COS-7
Androgen receptor [5] = biological target: T2, Androgen receptor (Homo sapiens, UniProt P10275); assay: Antagonist activity at human androgen receptor expressed in COS7 cells assessed as inhibition of DHT-induced luciferase activity after 24 hrs by reporter gene assay; format: functional, cell-based, COS-7
T2 sequence (P10275 whole entry): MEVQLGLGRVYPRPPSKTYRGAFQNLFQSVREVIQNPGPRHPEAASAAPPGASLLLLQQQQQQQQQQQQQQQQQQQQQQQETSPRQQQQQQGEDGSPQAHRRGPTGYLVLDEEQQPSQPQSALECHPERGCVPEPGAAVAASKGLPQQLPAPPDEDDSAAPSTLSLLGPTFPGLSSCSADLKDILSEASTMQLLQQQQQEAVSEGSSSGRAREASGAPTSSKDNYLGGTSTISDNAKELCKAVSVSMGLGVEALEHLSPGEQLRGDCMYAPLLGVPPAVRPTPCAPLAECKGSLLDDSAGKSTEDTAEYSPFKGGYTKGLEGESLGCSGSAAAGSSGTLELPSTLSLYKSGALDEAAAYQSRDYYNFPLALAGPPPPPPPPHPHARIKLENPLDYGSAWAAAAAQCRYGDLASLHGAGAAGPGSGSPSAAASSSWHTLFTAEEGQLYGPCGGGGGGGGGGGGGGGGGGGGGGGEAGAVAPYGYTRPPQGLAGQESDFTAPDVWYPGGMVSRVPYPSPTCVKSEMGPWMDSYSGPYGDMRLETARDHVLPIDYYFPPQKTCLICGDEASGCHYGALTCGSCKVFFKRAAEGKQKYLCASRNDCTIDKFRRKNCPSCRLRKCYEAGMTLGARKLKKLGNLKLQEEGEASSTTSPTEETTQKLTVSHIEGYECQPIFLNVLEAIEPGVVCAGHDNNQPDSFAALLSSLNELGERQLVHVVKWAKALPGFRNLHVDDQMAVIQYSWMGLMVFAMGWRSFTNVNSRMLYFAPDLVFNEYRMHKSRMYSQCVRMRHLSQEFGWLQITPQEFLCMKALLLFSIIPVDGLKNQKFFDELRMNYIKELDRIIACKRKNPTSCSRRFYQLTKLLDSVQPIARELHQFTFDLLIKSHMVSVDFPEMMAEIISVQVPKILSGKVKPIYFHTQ

Androgen receptor [6] = biological target: T3, Androgen receptor (Homo sapiens, UniProt P10275, W742C); assay: Agonist activity at human androgen receptor W741C mutant expressed in COS7 cells assessed as luciferase activity after 24 hrs by reporter gene assay; format: functional, cell-based, COS-7
[7] = Antitumor activity against human JDCaP cells expressing wild type AR xenografted in testosterone propionate-challenged castrated BALB/c nude mouse assessed as decrease in tumor volume at 3.125 mg/kg, po bid administered for 29 days measured on day 28 relative to control; format: functional
In short: (§3)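 Nude mice carrying JDCaP tumours, n = 7 per group, castrated and given s.c. testosterone propionate 0.2 mg/kg once daily for 29 days. Oral twice-daily dosing in 0.5% methylcellulose over the same period; controls get vehicle plus TP. Tumour volume measured weekly. T/C = increase in tumour volume versus control × 100.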

Androgen receptor [8] = biological target: T1, Androgen receptor; assay: Agonist activity at human androgen receptor T877A mutant expressed in COS7 cells assessed as luciferase activity after 24 hrs by reporter gene assay; format: functional, cell-based, COS-7
Androgen receptor [9] = biological target: T1, Androgen receptor; assay: Displacement of [17-alpha-methyl-3H]-mibolerone from human androgen receptor T877A mutant expressed in HEK293 derived FreeStyle293F cells after 3 hrs; format: cell-based
Androgen receptor [10] = biological target: T3, Androgen receptor; assay: Antagonist activity at human androgen receptor W741C mutant expressed in COS7 cells assessed as inhibition of DHT-induced luciferase activity after 24 hrs by reporter gene assay; format: functional, cell-based, COS-7
[11] = Antitumor activity against human LNCaP-FGC cells expressing androgen receptor W741C/[…] mutant xenografted in castrated BALB/c nude mouse assessed as effect on tumor volume at 25 mg/kg, po bid administered for 29 days measured on day 28 relative to control; format: functional, LNCaP-Clone-FGC
Mus musculus [12] = assay: Antiandrogenic activity in ICR mouse assessed as reduction of ventral prostate weight at 25 mg/kg, po bid administered for 7 days relative to control; format: functional, Prostate gland; design: scale not given: the % may be the effect or the level left; in short: as §1
Mus musculus [13] = assay: Toxicity in BALB/c mouse assessed as body weight at 25 mg/kg, po bid administered for 29 days measured on day 28 (reference value: 17.6 +/- 0.4g); format: organism-based; design: dose 25 mg/kg, route oral; settings: in vivo, 696 h
[14] = Oral bioavailability in mouse at 5 mg/kg; format: ADME, organism-based; settings: in vivo
In short: (§4)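 Mice given a single oral 5 mg/kg dose; n = 3. AUC, bioavailability (F) and mean residence time derived from plasma exposure.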

[15] = Mean residence time in mouse at 5 mg/kg, po; format: ADME, organism-based; design: dose 5 mg/kg, route oral; settings: in vivo; in short: as §4
Androgen receptor [16] = biological target: T2, Androgen receptor; assay: Agonist activity at human androgen receptor expressed in COS7 cells assessed as luciferase activity after 24 hrs by reporter gene assay; format: functional, cell-based, COS-7
[17] = Antitumor activity against human JDCaP cells expressing wild type AR xenografted in testosterone propionate-challenged castrated BALB/c nude mouse assessed as decrease in tumor volume at 6.25 mg/kg, po bid administered for 29 days measured on day 28 relative to control; format: functional; in short: as §3
Mus musculus [18] = assay: Antiandrogenic activity in ICR mouse assessed as ventral prostate weight at 2.5 mg/kg, po bid administered for 7 days (reference value: 14.6 +/- […]); format: functional, Prostate gland; in short: as §1
[19] = as §2, with “decrease in prostate specific antigen level in plasma” for “effect on tumor volume”, “35.8” for “402”, “10.7 ng/mL)” for “47.7 mm3)”; format: functional, LNCaP-Clone-FGC
Androgen receptor [20] = biological target: T2, Androgen receptor; assay: Displacement of [17-alpha-methyl-3H]-mibolerone from human androgen receptor expressed in HEK293 derived FreeStyle293F cells after 3 hrs; format: cell-based
[21] = AUC in mouse at 5 mg/kg, po; format: ADME, organism-based; design: dose 5 mg/kg, route oral; settings: plasma; in short: as §4
[22] = Antitumor activity against human JDCaP cells expressing wild type AR xenografted in testosterone propionate-challenged castrated BALB/c nude mouse assessed as decrease in tumor volume at 3.125 mg/kg, po bid administered for 29 days measured on day 28 (reference value: 681.8 +/- 75 mm3); format: functional; in short: as §3
Mus musculus [23] = assay: Antiandrogenic activity in ICR mouse assessed as reduction of ventral prostate weight at 7.5 mg/kg, po bid administered for 7 days relative to control; format: functional, Prostate gland; design: scale not given: the % may be the effect or the level left; in short: as §1
Mus musculus [24] = assay: Antiandrogenic activity in ICR mouse assessed as ventral prostate weight at 25 mg/kg, po bid administered for 7 days (reference value: 14.6 +/- […]); format: functional, Prostate gland; in short: as §1
[25] = Antitumor activity against human JDCaP cells expressing wild type AR xenografted in testosterone propionate-challenged castrated BALB/c nude mouse assessed as decrease in tumor volume at 6.25 mg/kg, po bid administered for 29 days measured on day 28 (reference value: 681.8 +/- 75 mm3); format: functional; in short: as §3
[26] = Solubility in aqueous buffer solution at pH 6.8; format: physicochemical
In short: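 DMSO stock added to aqueous buffer at pH 6.8 and incubated. Precipitate removed by filtration; filtrate concentration measured by HPLC.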

Mus musculus [27] = assay: Toxicity in BALB/c mouse assessed as body weight at 20 mg/kg, po qd administered for 29 days measured on day 28 (reference value: 17.6 +/- 0.4g); format: organism-based; design: dose 20 mg/kg, route oral; settings: in vivo, 696 h
[28] = as §2, with “decrease in prostate specific antigen level in plasma” for “effect on tumor volume”, “20” for “25”, “qd” for “bid”, “35.8” for “402”, “10.7 ng/mL)” for “47.7 mm3)”; format: functional, LNCaP-Clone-FGC
In short: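 LNCaP-cxD2 flank xenografts in castrated BALB/c nude mice (n=7), grouped at ~200 mm3. Oral dosing for 29 days from castration, vehicle 0.5% methylcellulose. Blood taken at study end for plasma PSA.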

[29] = Antitumor activity against human JDCaP cells expressing wild type AR xenografted in testosterone propionate-challenged castrated BALB/c nude mouse assessed as decrease in tumor volume at 20 mg/kg, po bid administered for 29 days measured on day 28 (reference value: 1736.6 +/- 486.2 mm3); format: functional
In short: (§5)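 JDCaP tumours in nude mice (n=7) castrated the day after grouping. Testosterone propionate 0.2 mg/kg sc once daily for 29 days. Oral drug or 0.5% methylcellulose vehicle for the same period. Tumour volume measured weekly. T/C = volume increase vs testosterone-treated vehicle control × 100.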

[30] = Antitumor activity against human LNCaP-FGC cells expressing androgen receptor W741C/[…] mutant xenografted in castrated BALB/c nude mouse assessed as effect on tumor volume at 20 mg/kg, po qd administered for 29 days measured on day 28 (reference value: 402 +/- 47.7 mm3); format: functional, LNCaP-Clone-FGC
Mus musculus [31] = assay: Antiandrogenic activity in ICR mouse assessed as reduction of ventral prostate weight at 100 mg/kg, po qd administered for 7 days relative to control; format: functional, Prostate gland; design: scale not given: the % may be the effect or the level left
In short: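 Male ICR mice, 8 weeks old, n=8, dosed orally for seven days with vehicle and castrated groups. Prostate weighed the day after the last dose. % reduction = treated-group weight decrease ÷ castrated-group decrease × 100.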

[32] = Antitumor activity against human JDCaP cells expressing wild type AR xenografted in testosterone propionate-challenged castrated BALB/c nude mouse assessed as decrease in tumor volume at 20 mg/kg, po qd administered for 29 days measured on day 28 relative to control; format: functional; in short: as §5
[33] = Antitumor activity against human LNCaP-FGC cells expressing androgen receptor W741C/[…] mutant xenografted in castrated BALB/c nude mouse assessed as effect on tumor volume at 20 mg/kg, po qd administered for 29 days measured on day 28 relative to control; format: functional, LNCaP-Clone-FGC
In short: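 LNCaP-cxD2 flank xenografts in BALB/c nude mice, grouped at ~200 mm3 (n=7) and castrated next day. Oral dosing for 29 days, vehicle 0.5% methylcellulose. Weekly caliper volumes. T/C = tumour volume increase vs castration (vehicle) group × 100.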

T1 sequence (P10275 whole entry T878A): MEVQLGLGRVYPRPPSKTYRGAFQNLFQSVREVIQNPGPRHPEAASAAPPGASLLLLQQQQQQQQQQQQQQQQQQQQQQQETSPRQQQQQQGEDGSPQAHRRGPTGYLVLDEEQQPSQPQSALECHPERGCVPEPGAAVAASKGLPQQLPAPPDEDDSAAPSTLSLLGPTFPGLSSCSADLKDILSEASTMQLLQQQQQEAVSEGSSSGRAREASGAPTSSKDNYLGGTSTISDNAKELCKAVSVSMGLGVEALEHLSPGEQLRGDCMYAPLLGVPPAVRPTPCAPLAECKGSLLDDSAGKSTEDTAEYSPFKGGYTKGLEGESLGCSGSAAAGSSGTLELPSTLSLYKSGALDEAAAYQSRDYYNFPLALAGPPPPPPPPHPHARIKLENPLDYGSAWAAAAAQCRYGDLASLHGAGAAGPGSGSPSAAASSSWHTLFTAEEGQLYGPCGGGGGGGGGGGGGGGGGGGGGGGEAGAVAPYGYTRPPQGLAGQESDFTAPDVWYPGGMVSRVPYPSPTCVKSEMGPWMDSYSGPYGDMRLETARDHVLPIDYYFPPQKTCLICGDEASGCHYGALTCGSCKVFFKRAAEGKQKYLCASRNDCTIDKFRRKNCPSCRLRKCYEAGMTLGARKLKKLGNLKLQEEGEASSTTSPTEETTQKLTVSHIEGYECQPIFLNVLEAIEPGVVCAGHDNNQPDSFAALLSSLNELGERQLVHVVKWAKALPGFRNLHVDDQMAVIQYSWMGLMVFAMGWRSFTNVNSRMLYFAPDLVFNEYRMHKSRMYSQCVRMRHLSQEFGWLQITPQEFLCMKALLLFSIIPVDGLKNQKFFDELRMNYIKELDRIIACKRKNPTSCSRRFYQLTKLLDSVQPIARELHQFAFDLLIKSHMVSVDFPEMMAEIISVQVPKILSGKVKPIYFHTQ
T3 sequence (P10275 whole entry W742C): as the sequence (P10275 whole entry T878A) above, with W742C, A878T counted along it

Compound: Cc1c(C#N)c(-c2ccc(C#N)cc2)c(C)n1Cc1cnc(Cl)c(CO)c1
- Activity (Mus musculus [1]): 12.2 mg
- Activity (Mus musculus [2]): 16%
- Activity [3]: 269.3 mm3
- pIC50 (Androgen receptor [4]): 6.96
- pIC50 (Androgen receptor [5]): 7.60
- pEC50 (Androgen receptor [6]): < 5.00
- T/C [7]: -44.7%
- pEC50 (Androgen receptor [8]): < 5.00
- pIC50 (Androgen receptor [9]): 7.00
- pIC50 (Androgen receptor [10]): 6.55
- T/C [11]: 15.8%
- Activity (Mus musculus [12]): 74%
- Activity (Mus musculus [13]): 22.9 g
- bioavailability [14]: 104%
- MRT [15]: 4.85 h
- pEC50 (Androgen receptor [16]): < 5.00
- T/C [17]: -44.8%
- Activity (Mus musculus [18]): 13.4 mg
- Activity [19]: 1 ng/mL
- pIC50 (Androgen receptor [20]): 7.43
- AUC [21]: 19200 ng·h/mL
- Activity [22]: 88.4 mm3
- Activity (Mus musculus [23]): 31%
- Activity (Mus musculus [24]): 8.9 mg
- Activity [25]: 94.8 mm3
- solubility [26]: 15 µg/mL (≈ 39.8 µM)

Compound: CC(O)(CS(=O)(=O)c1ccc(F)cc1)C(=O)Nc1ccc(C#N)c(C(F)(F)F)c1 (stereo not drawn) [BICALUTAMIDE]
- Activity (Mus musculus [27]): 17.9 g
- Activity [28]: 38.5 ng/mL
- Activity [29]: 212.2 mm3
- Activity [30]: 461.5 mm3
- Activity (Mus musculus [31]): 40%
- T/C [32]: -70.2%
- T/C [33]: 137.9%
